Source: PubChem (Broad Institute)
An excerpt weighted towards active compounds, which were near 3.1% of everything screened.
HIF activator = HIF pathway transcriptional activation; U2OS HRE-luciferase reporter, luminescence; normalized: DMSO 0%, desferrioxamine 100%; activation, % at 7.5 µM (by protocol); 0.32% of 300,000 active; AID 1910;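 active = mean activation of at least 10% of the iron chelator positive control signal, with at least half of replicates also reaching 10%; inconclusive = mean and replicate majority disagree about reaching 10%; inactive = mean and most replicates under 10%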
Calb FLC = C. albicans growth modulation with fluconazole. C. albicans CaCi-2 (fluconazole-resistant clinical isolate) + fluconazole, Alamar Blue growth, 48 h. growth inhibition, % (no concentration beside the values). 0.57% of 300,000 active;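 active = growth inhibition above about 58% in most replicates, limit read from the data, passing the limit was not always enough; inconclusive = exactly half the replicates above a set limit; inactive = most replicates below a set limit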;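 also: all wells also contain fluconazole at 8 µg/ml as a sub-toxic cotreatment; 0% = median of DMSO wells and 100% = median of geldanamycin control wells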
PolyA inhibitor = blocks polyadenylation in yeast reporter cells. S. cerevisiae SKY197-pL101 polyadenylation reporter, beta-gal luminescence; efflux-impaired pdr1/pdr3 knockout yeast; score 100 = 6 SD above DMSO. activity score, % at 12 µM. 0.02% of 300,000 active;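 active = lowest replicate activity score at least 50, where 100 means six control SD above control mean; inconclusive = lowest score under 50 but half or more replicates reach 50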;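 also: yeast exposed to compound for 9 h at 30 °C; higher score means more reporter readthrough which indicates perturbed polyadenylation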
Beta cell apopt = blocks beta cell apoptosis | INS-1E cytokine-induced death, ATP luminescence, 48 h; percent of positive-control rescue, neutral wells zero | protection from apoptosis, % (concentration not given with the values) | 0.8% of 300,000 active | AID 435005;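 active = Every replicate reaches about 75%, or at least half do and their mean reaches it too, limit read from the data; inconclusive = At least half of replicates reach the limit but their mean does not; inactive = Under half of replicates reach the limit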;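 also: 0% = cytokine-treated negative control wells and 100% = positive control rescue; higher means more ATP so stronger rescue from cytokine killing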
T cruzi repl = T. cruzi replication inhibition. T. cruzi beta-gal in NIH3T3, luminescence, 90 h. inhibition, % (no concentration beside the values). 1.4% of 300,000 active;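 active = mean inhibition across valid replicates above about 55%, limit read from the data; inconclusive = mean below that limit but half or more replicates reach it; inactive = mean below it, under half of replicates reach it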;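 also: signal also drops with host cell toxicity which is not excluded here; 0% = plate median of DMSO wells and 100% = zero luminescence signal; higher percent means less beta-gal luminescence so fewer parasites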
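System: NIH/3T3 fibroblasts plus reporter T. cruzi. Medium: DMEM plus 2% FBS. Probe or stimulus: 5000 reporter trypomastigotes per well. Compound: single 50 nL compound addition per well in DMSO. Incubation: co-culture of at least 90 h after 3 h attachment. Detection: GalScreen β-gal luminescence, detergent lysis, 60 min. Evaluation: parasite load inhibition, %.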
CSC inhib = cancer stem cell inhibition. cancer stem cell-like cells viability, luminescence. inhibition, % at 7.5 µM. 1.1% of 300,000 active; in the data active = inhibition above about 75%; inconclusive = no clear call, values can overlap the other calls; tested in HMLE shEcad cells
Numbers without * were called inactive.

For CCc1cccc(C)c1NC(=S)N(CCOC)C(C)c1ccco1 (stereo unspecified) the results were HIF activator -1, Calb FLC 3, PolyA inhibitor 12, Beta cell apopt -12, T cruzi repl -14 and CSC inhib 9.
For COc1ccccc1C(=O)Nc1ccc2c(c1)nc(CN1CCCCC1)n2C the results were HIF activator -2, Calb FLC 15, PolyA inhibitor -3 and T cruzi repl -6.
Screening c1ccc2c(CSc3nnc(-c4ccncc4)o3)cccc2c1 returned HIF activator 0, Calb FLC 62, PolyA inhibitor -15, Beta cell apopt -3, T cruzi repl 38 and CSC inhib 35.
CC(C)(C)c1ccc(NC(=O)COc2ccc(-n3ccnc3)cc2)cc1 was read as HIF activator -2, Calb FLC -18, PolyA inhibitor -7, Beta cell apopt 2, T cruzi repl 59* and CSC inhib 51.
`COc1ccc(NC(=S)N(Cc2cccc(Br)c2)CC2CCC(C(=O)O)CC2)cc1` (stereo unspecified) gave HIF activator 0, Calb FLC 24, PolyA inhibitor 1, Beta cell apopt -5, T cruzi repl -6 and CSC inhib -4.
`Cc1cc(N/N=C/c2ccc(Cl)cc2)nc(NCc2ccccc2)n1` gave HIF activator 0, Calb FLC 8, PolyA inhibitor -7, Beta cell apopt 24, T cruzi repl 80* and CSC inhib 29.
Screening Brc1cccc(C=Nc2cccc3ncccc23)c1 returned HIF activator 1, Calb FLC 1, PolyA inhibitor 6, Beta cell apopt -5, T cruzi repl -17 and CSC inhib -14.
Screening Cc1c(Br)c([N+](=O)[O-])nn1C(C)C(=O)N1CCc2ccccc2C1 (stereo unspecified) returned HIF activator -1, Calb FLC 21, PolyA inhibitor -9, Beta cell apopt -2, T cruzi repl 50 and CSC inhib 11.
`c1cc2c3c(cccc3c1)NC1(CCCCCC1)N2` gave HIF activator -1, Calb FLC 36, PolyA inhibitor -11, T cruzi repl 8 and CSC inhib 8.
C#CCOCCOCCOCCNc1nc(N2CCN(C(=O)CCCCCCCCCCNC(=O)[C@H](CO)n3cc(CCCSC)nn3)CC2)nc(N2CCN(C(=O)CCCCCCCCCCNC(=O)[C@H](CO)n3cc(CCCSC)nn3)CC2)n1 was read as HIF activator -5, Calb FLC 0, PolyA inhibitor -8, Beta cell apopt 4, T cruzi repl 6 and CSC inhib -19.
For O=C(NC1(Cc2ccccc2)CCN(CCCc2ccccc2)C1=O)c1ccccc1 (stereo unspecified) the results were Beta cell apopt 111* and CSC inhib -10.
For COc1c(C)cc(Br)cc1C(=O)Nc1ccccc1N1CCN(C(=O)c2ccccc2)CC1 the results were HIF activator 0, Calb FLC -10, PolyA inhibitor -10, Beta cell apopt 29, T cruzi repl 66* and CSC inhib 33.
For Cc1ccc(/C=C2\SC(=S)N(c3cccnc3)C2=O)o1 the results were HIF activator 0, Calb FLC -1, PolyA inhibitor 19, Beta cell apopt -6, T cruzi repl 62* and CSC inhib 17.
`N#Cc1c(N2CCCCC2)nc(N2CCCCC2)c2c1CCN(Cc1ccccc1)C2` gave HIF activator -1, Calb FLC 38, PolyA inhibitor -11, Beta cell apopt inconclusive, T cruzi repl 56* and CSC inhib -1.
For OCCN1CCN(c2ncnc3c2sc2nc(N4CCOCC4)c4c(c23)CCC4)CC1 the results were HIF activator -1, Calb FLC 5, PolyA inhibitor -12, Beta cell apopt 7, T cruzi repl 60* and CSC inhib 43.
For COc1ccc(Cn2c(=O)c3[nH]cnc3n(-c3ccccc3C)c2=O)cc1 the results were HIF activator 0, Calb FLC 12, PolyA inhibitor 1, Beta cell apopt 11, T cruzi repl -26 and CSC inhib 64.
For CSc1ccc(CCNC(=O)c2nn(C)c3c2CS(=O)(=O)c2ccccc2-3)cc1 the results were HIF activator -1, Calb FLC -19, PolyA inhibitor -18, Beta cell apopt -2, T cruzi repl 16 and CSC inhib 3.
Screening CCO[C@H]1OC(C(=O)N2CCOCC2)=C[C@@H](c2coc3ccccc3c2=O)[C@@H]1CCCO returned HIF activator 0, Calb FLC -3, PolyA inhibitor 7, Beta cell apopt -9, T cruzi repl -11 and CSC inhib -6.
For Nc1nonc1-c1nc2ccccc2n1CC(=O)N/N=C/c1ccc(-c2cccc(C(=O)O)c2)o1 the results were HIF activator 0, Calb FLC -5, PolyA inhibitor -3 and T cruzi repl -9.
For CCN(CC)CCN(C(=O)CCS(=O)(=O)c1ccccc1)c1nc2cc(C)cc(C)c2s1 the results were HIF activator 0, Calb FLC 6, PolyA inhibitor 3, Beta cell apopt 15, T cruzi repl 72* and CSC inhib -2.
`CCOC(=O)C1=C(C)N2C(=C(C#N)[C@@H]1c1ccc(C(=O)OC)cc1)SC[C@@]2(O)C(C)(C)C` gave HIF activator -1, Calb FLC 12, PolyA inhibitor 11, Beta cell apopt 25, T cruzi repl 32 and CSC inhib 82*.
COc1cc(/C=C/C(=O)OCC(=O)NCc2ccco2)ccc1O was read as HIF activator 0, Calb FLC 1, PolyA inhibitor -11, Beta cell apopt -1 and T cruzi repl 2.
`COc1ccc(C2CC(=O)C3=C(C2)Nc2ncnn2C3c2ccccc2C)c(OC)c1` (stereo unspecified) gave HIF activator -1, Calb FLC 6, PolyA inhibitor -6, Beta cell apopt -11 and T cruzi repl 61*.
Screening CCC(C)(C)c1ccc(OCCCC[n+]2ccccc2)c(C(C)(C)CC)c1 returned HIF activator 0, Beta cell apopt 114*, T cruzi repl 58* and CSC inhib 105*.
For COc1cc(/C=C/c2ccc3cccc(OC)c3n2)c(OC(C)=O)c([N+](=O)[O-])c1 the results were HIF activator 0, Calb FLC 6, PolyA inhibitor -28, Beta cell apopt 20, T cruzi repl 17 and CSC inhib 78*.
Screening CC(C)Cn1c(N)c(C(=O)COC(=O)CC23CC4CC(CC(C4)C2)C3)c(=O)n(C)c1=O returned HIF activator 1, Calb FLC 2, PolyA inhibitor -5, Beta cell apopt 105*, T cruzi repl 21 and CSC inhib 64.
